Legend:
Type in all cases: functional
Design in all cases: scale not given: the % may be the effect or the level left
UO-31 = experiment: Growth inhibition of human UO31 cells assessed tumor cell growth at 10^-5 M
Summary of the method: (§1)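 Single-dose screen at 10^-5 M across the 60 human tumor cell line panel, run to NCI standards. The value is the percent growth of each cell line in the presence of compound. Compounds active at this dose moved on to five-concentration testing (10^-4 to 10^-8 M).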

SF-539 = experiment: Growth inhibition of human SF539 cells assessed tumor cell growth at 10^-5 M
Summary of the method: (§2)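 NCI 60-human-tumor-cell-line panel screen. Each compound was tested at a single concentration of 10^-5 M, and percent growth of tumor cells was recorded for each cell line. Growth inhibition was expressed from these percent-growth values.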

U-251 = experiment: Growth inhibition of human U251 cells assessed tumor cell growth at 10^-5 M; summary of the method: as §1
ACHN = experiment: Growth inhibition of human ACHN cells assessed tumor cell growth at 10^-5 M; summary of the method: as §2
HL-60(TB) = experiment: Growth inhibition of human HL-60(TB) cells assessed tumor cell growth at 10^-5 M
Summary of the method: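 HL-60(TB), part of the 60-line panel, tested at a single concentration of 10^-5 M. The read-out is percent tumor cell growth relative to untreated growth.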

HCT-15 = experiment: Growth inhibition of human HCT15 cells assessed tumor cell growth at 10^-5 M; summary of the method: as §2
NCI-H23 = experiment: Growth inhibition of human NCI-H23 cells assessed tumor cell growth at 10^-5 M; summary of the method: as §2
MDA-MB-468 = experiment: Growth inhibition of human MDA-MB-468 cells assessed tumor cell growth at 10^-5 M; summary of the method: as §2
OVCAR-4 = experiment: Growth inhibition of human OVCAR4 cells assessed tumor cell growth at 10^-5 M; summary of the method: as §2
NCI-H226 = experiment: Growth inhibition of human NCI-H226 cells assessed tumor cell growth at 10^-5 M; summary of the method: as §2
A498 = experiment: Growth inhibition of human A498 cells assessed tumor cell growth at 10^-5 M; summary of the method: as §2
SF-268 = experiment: Growth inhibition of human SF268 cells assessed tumor cell growth at 10^-5 M; summary of the method: as §2
SNB-19 = experiment: Growth inhibition of human SNB19 cells assessed tumor cell growth at 10^-5 M; summary of the method: as §1
HOP-92 = experiment: Growth inhibition of human HOP92 cells assessed tumor cell growth at 10^-5 M; summary of the method: as §2
OVCAR-5 = experiment: Growth inhibition of human OVCAR5 cells assessed tumor cell growth at 10^-5 M; summary of the method: as §2
SK-MEL-5 = experiment: Growth inhibition of human SK-MEL-5 cells assessed tumor cell growth at 10^-5 M; summary of the method: as §2
TK-10 = experiment: Growth inhibition of human TK10 cells assessed tumor cell growth at 10^-5 M; summary of the method: as §1
M14 = experiment: Growth inhibition of human M14 cells assessed tumor cell growth at 10^-5 M; summary of the method: as §2
CCRF-CEM = experiment: Growth inhibition of human CCRF-CEM cells assessed tumor cell growth at 10^-5 M; summary of the method: as §2
COLO 205 = experiment: Growth inhibition of human COLO205 cells assessed tumor cell growth at 10^-5 M; summary of the method: as §2
HCT-116 = experiment: Growth inhibition of human HCT116 cells assessed tumor cell growth at 10^-5 M; summary of the method: as §2
PC-3 = experiment: Growth inhibition of human PC3 cells assessed tumor cell growth at 10^-5 M; summary of the method: as §2
LOX IMVI = experiment: Growth inhibition of human LOXIMVI cells assessed tumor cell growth at 10^-5 M; summary of the method: as §2
Malme-3M = experiment: Growth inhibition of human MALME-3M cells assessed tumor cell growth at 10^-5 M; summary of the method: as §2
SK-MEL-28 = experiment: Growth inhibition of human SK-MEL-28 cells assessed tumor cell growth at 10^-5 M; summary of the method: as §2
SK-MEL-2 = experiment: Growth inhibition of human SK-MEL-2 cells assessed tumor cell growth at 10^-5 M; summary of the method: as §2
SW-620 = experiment: Growth inhibition of human SW620 cells assessed tumor cell growth at 10^-5 M; summary of the method: as §1
OVCAR-8 = experiment: Growth inhibition of human OVCAR8 cells assessed tumor cell growth at 10^-5 M; summary of the method: as §2
786-0 = experiment: Growth inhibition of human 786-0 cells assessed tumor cell growth at 10^-5 M; summary of the method: as §2
HT-29 = experiment: Growth inhibition of human HT-29 cells assessed tumor cell growth at 10^-5 M; summary of the method: as §2
BT-549 = experiment: Growth inhibition of human BT549 cells assessed tumor cell growth at 10^-5 M; summary of the method: as §2
SF-295 = experiment: Growth inhibition of human SF295 cells assessed tumor cell growth at 10^-5 M; summary of the method: as §2
SK-OV-3 = experiment: Growth inhibition of human SKOV3 cells assessed tumor cell growth at 10^-5 M; summary of the method: as §2
T47D = experiment: Growth inhibition of human T47D cells assessed tumor cell growth at 10^-5 M; summary of the method: as §1
NCI-H522 = experiment: Growth inhibition of human NCI-H522 cells assessed tumor cell growth at 10^-5 M; summary of the method: as §2
UACC-62 = experiment: Growth inhibition of human UACC62 cells assessed tumor cell growth at 10^-5 M; summary of the method: as §1
HOP-62 = experiment: Growth inhibition of human HOP62 cells assessed tumor cell growth at 10^-5 M; summary of the method: as §2
[1] = Growth inhibition of human Hs 578T cells assessed tumor cell growth at 10^-5 M; summary of the method: as §2
NCI-H460 = experiment: Growth inhibition of human NCI-H460 cells assessed tumor cell growth at 10^-5 M; summary of the method: as §2
MOLT-4 = experiment: Growth inhibition of human MOLT4 cells assessed tumor cell growth at 10^-5 M; summary of the method: as §2
EKVX = experiment: Growth inhibition of human EKVX cells assessed tumor cell growth at 10^-5 M; summary of the method: as §2
NCI/ADR-RES = experiment: Growth inhibition of human NCI/ADR-RES cells assessed tumor cell growth at 10^-5 M; summary of the method: as §2
MDA-MB-231 = experiment: Growth inhibition of human MDA-MB-231 cells assessed tumor cell growth at 10^-5 M; summary of the method: as §2
HCC 2998 = experiment: Growth inhibition of human HCC2998 cells assessed tumor cell growth at 10^-5 M; summary of the method: as §2
MDA-MB-435 = experiment: Growth inhibition of human MDA-MB-435 cells assessed tumor cell growth at 10^-5 M; summary of the method: as §2
A549 = experiment: Growth inhibition of human A549 cells assessed tumor cell growth at 10^-5 M; summary of the method: as §2
CAKI-1 = experiment: Growth inhibition of human Caki1 cells assessed tumor cell growth at 10^-5 M; summary of the method: as §2
KM12 = experiment: Growth inhibition of human KM12 cells assessed tumor cell growth at 10^-5 M; summary of the method: as §2
OVCAR-3 = experiment: Growth inhibition of human OVCAR3 cells assessed tumor cell growth at 10^-5 M; summary of the method: as §2
UACC-257 = experiment: Growth inhibition of human UACC257 cells assessed tumor cell growth at 10^-5 M; summary of the method: as §1
K562 = experiment: Growth inhibition of human K562 cells assessed tumor cell growth at 10^-5 M; summary of the method: as §2
DU-145 = experiment: Growth inhibition of human DU145 cells assessed tumor cell growth at 10^-5 M; summary of the method: as §2
RXF 393 = experiment: Growth inhibition of human RXF393 cells assessed tumor cell growth at 10^-5 M; summary of the method: as §2
IGROV-1 = experiment: Growth inhibition of human IGROV1 cells assessed tumor cell growth at 10^-5 M; summary of the method: as §2
SN12C = experiment: Growth inhibition of human SN12C cells assessed tumor cell growth at 10^-5 M; summary of the method: as §2
NCI-H322M = experiment: Growth inhibition of human NCI-H322M cells assessed tumor cell growth at 10^-5 M; summary of the method: as §2
MCF7 = experiment: Growth inhibition of human MCF7 cells assessed tumor cell growth at 10^-5 M; summary of the method: as §2
SNB-75 = experiment: Growth inhibition of human SNB75 cells assessed tumor cell growth at 10^-5 M; summary of the method: as §1

C=CCn1cc(/C=C2\C(=O)N(c3cccc(Cl)c3)N=C2C)c2ccccc21 showed an Activity (UO-31) of 74.52%, an Activity (SF-539) of 97.52% and an Activity (U-251) of 98.8%. For the same compound, the Activity (ACHN) was 94.59%, the Activity (HL-60(TB)) was 99.5% and the Activity (HCT-15) was 96.63%. The Activity (NCI-H23) was 75.8%, the Activity (MDA-MB-468) was 84.91% and the Activity (OVCAR-4) was 82.6%. It also gave an Activity (NCI-H226) of 70.94%, an Activity (A498) of 69.09% and an Activity (SF-268) of 101.01%. The Activity (SNB-19) was 109.63%, the Activity (HOP-92) was 72.84% and the Activity (OVCAR-5) was 86.3%. For the same compound, the Activity (SK-MEL-5) was 85.6%, the Activity (TK-10) was 110.49% and the Activity (M14) was 96.28%. It also gave an Activity (CCRF-CEM) of 94.38%, an Activity (COLO 205) of 113.25% and an Activity (HCT-116) of 89.43%. It also gave an Activity (PC-3) of 101.22%, an Activity (LOX IMVI) of 90.56% and an Activity (Malme-3M) of 106.35%. The Activity (SK-MEL-28) was 97.08%, the Activity (SK-MEL-2) was 100.76% and the Activity (SW-620) was 97.77%. The Activity (OVCAR-8) was 88.73%, the Activity (786-0) was 115.97% and the Activity (HT-29) was 105.44%. It also gave an Activity (BT-549) of 89.1%, an Activity (SF-295) of 89.63% and an Activity (SK-OV-3) of 94.6%. It also gave an Activity (T47D) of 69.36%, an Activity (NCI-H522) of 104.32% and an Activity (UACC-62) of 69.6%. It also gave an Activity (HOP-62) of 102.06%, an Activity [1] of 97.36% and an Activity (NCI-H460) of 91.1%. For the same compound, the Activity (MOLT-4) was 75.53%, the Activity (EKVX) was 54.36% and the Activity (NCI/ADR-RES) was 91.67%. For the same compound, the Activity (MDA-MB-231) was 84.32%, the Activity (HCC 2998) was 103.61% and the Activity (MDA-MB-435) was 84.21%. For the same compound, the Activity (A549) was 104.05%, the Activity (CAKI-1) was 73.37% and the Activity (KM12) was 90.06%. The Activity (OVCAR-3) was 116.71%, the Activity (UACC-257) was 88.64% and the Activity (K562) was 77.68%. The Activity (DU-145) was 101.89%, the Activity (RXF 393) was 90.86% and the Activity (IGROV-1) was 98.62%. For the same compound, the Activity (SN12C) was 101.52%, the Activity (NCI-H322M) was 79.41% and the Activity (MCF7) was 79.85%. The Activity (SNB-75) was 71.75%.

Reference: ChEMBL document CHEMBL1811814, “Synthesis and evaluation of indole, pyrazole, chromone and pyrimidine based conjugates for tumor growth inhibitory activities--development of highly efficacious cytotoxic agents” (Eur J Med Chem, 2010)
